This passage reports IC50 and Activity results from ChEMBL document CHEMBL1629449, “Structure-based design, synthesis, and pharmacological evaluation of 3-(aminoalkyl)-5-fluoroindoles as myeloperoxidase inhibitors” (J Med Chem, 2010).

For experiment [1], the target named is T1, Myeloperoxidase (Homo sapiens, UniProt P05164).
T1 sequence (P05164 whole entry): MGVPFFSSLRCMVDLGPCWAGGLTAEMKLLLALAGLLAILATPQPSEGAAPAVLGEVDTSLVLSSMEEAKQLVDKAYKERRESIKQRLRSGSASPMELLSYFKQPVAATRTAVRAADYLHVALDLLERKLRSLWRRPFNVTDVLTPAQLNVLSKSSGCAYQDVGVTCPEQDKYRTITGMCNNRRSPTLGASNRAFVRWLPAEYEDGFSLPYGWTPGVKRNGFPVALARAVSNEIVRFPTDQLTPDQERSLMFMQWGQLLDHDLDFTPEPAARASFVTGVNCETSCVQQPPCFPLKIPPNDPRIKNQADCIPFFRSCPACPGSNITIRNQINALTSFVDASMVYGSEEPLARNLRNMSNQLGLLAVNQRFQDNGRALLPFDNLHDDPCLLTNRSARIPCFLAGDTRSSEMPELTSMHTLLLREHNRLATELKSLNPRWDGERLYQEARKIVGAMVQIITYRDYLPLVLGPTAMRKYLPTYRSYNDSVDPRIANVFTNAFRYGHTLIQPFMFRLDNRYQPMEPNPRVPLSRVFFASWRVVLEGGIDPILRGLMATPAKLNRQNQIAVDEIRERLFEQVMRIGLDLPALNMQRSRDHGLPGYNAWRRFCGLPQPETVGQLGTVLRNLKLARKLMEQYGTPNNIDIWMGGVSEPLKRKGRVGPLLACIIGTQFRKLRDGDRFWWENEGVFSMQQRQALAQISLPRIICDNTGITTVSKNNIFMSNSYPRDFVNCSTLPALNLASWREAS
The experiment can be described thus: Inhibition of recombinant MPO mediated taurine chlorination by microplate reader method. It is filed as single protein. Summed up:
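Recombinant MPO (40 nM) was incubated with taurine (15 mM) in pH 7.4 phosphate buffer (10 mM/300 mM NaCl) with compound up to 20 μM at 37 °C. The reaction was started with H2O2 (100 μM) and stopped with catalase after 5 min. Taurine chloramine was read with thionitrobenzoic acid at 412 nm. The no-H2O2 control was set as 100% inhibition. IC50 is the mean ± SD of 3 independent experiments.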

For experiment [2], the target named is T1, Myeloperoxidase. The experiment can be described thus: Inhibition of recombinant MPO mediated LDL oxidation using MPO/Cl-/H2O2 system. Put shortly:
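LDL was isolated from human plasma by ultracentrifugation. It was oxidised at 37 °C in PBS pH 7.2 with MPO (1 μg/mL), LDL (1000 μg/mL), HCl (4 mM), H2O2 (100 μM) and test drug, final concentrations. The reaction was stopped after 5 min on ice. Oxidised LDL was detected by ELISA with Mab AG9 (A405). Most IC50s came from three concentrations (1000, 100, 50 nM).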

Experiment [3] has as its target T2, Myeloperoxidase (Homo sapiens) (UniProt P05164).
T2 sequence (whole entry): T1 sequence (P05164 whole entry)
The experiment can be described thus: Inhibition of recombinant MPO assessed as rate of electron donation to MPO redox intermediate compound II by sequential mixing stopped flow spectroscopy. Put shortly: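 Stopped-flow at pH 7.4, 25 °C, in 200 mM phosphate buffer. Each kobs is the mean of at least three determinations. The second-order rate constant was taken as the slope of kobs versus substrate concentration.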

For experiment [4], the target named is T2, Myeloperoxidase (Homo sapiens). The experiment can be described thus: Inhibition of recombinant MPO assessed as rate of electron donation to MPO redox intermediate compound I by sequential mixing stopped flow spectroscopy. Summed up:
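Stopped-flow kinetics at pH 7.4, 25 °C, in 200 mM phosphate buffer with 2% (v/v) organic solvent. Purified MPO (purity index at least 0.86) at 8 μM was premixed with 80 μM H2O2. Each kobs is the mean of at least three determinations. k3 was taken as the slope of kobs versus substrate concentration.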

Take `CCNCCCc1c[nH]c2ccc(F)cc12`: the IC50 (as a rule, the concentration needed to halve the response being measured) came to 300 nM at Myeloperoxidase [1] and 190 nM on Myeloperoxidase [2].
Regarding `NCCc1c[nH]c2ccc(F)cc12`, the IC50 on Myeloperoxidase [2] amounted to 940 nM.
`CCCCNCCCc1c[nH]c2ccc(F)cc12`: the values for the IC50 at Myeloperoxidase [1] and on Myeloperoxidase [2] were 1500 nM and 17 nM, respectively.
With `CN(C)CCc1c[nH]c2ccc(F)cc12`, the IC50 on Myeloperoxidase [2] is 580 nM.
As for `CCCNCCCc1c[nH]c2ccc(F)cc12`, the figures for the IC50 at Myeloperoxidase [1] and on Myeloperoxidase [2] were 170 nM and 340 nM, respectively.
As for `CCCCNCCc1c[nH]c2ccc(F)cc12`, the results for the IC50 on Myeloperoxidase [1] and at Myeloperoxidase [2] were 1030 nM and 250 nM, respectively.
For the compound `Fc1ccc2[nH]cc(CCN3CCCC3)c2c1`, the IC50 on Myeloperoxidase [2] came out at 1030 nM.
For the compound `CNCCc1c[nH]c2ccc(F)cc12`, the IC50 at Myeloperoxidase [1] turned out to be 200 nM; at Myeloperoxidase [2] it was 650 nM.
Taken in the same sequence, the figures for `CCN(CC)CCCc1c[nH]c2ccc(F)cc12` were 350 nM and 390 nM.
Take `NCCCCCc1c[nH]c2ccc(F)cc12`: the values for the Activity in experiment [3] and in experiment [4] were 506 M⁻¹ s⁻¹ and 1 ×10⁷ /M/s, respectively. For the same compound, the IC50 at Myeloperoxidase [2] was determined as 5 nM.
Turning to `CN(C)CCCc1c[nH]c2ccc(F)cc12`, the IC50 at Myeloperoxidase [2] is 49 nM.
Turning to `CN1CCN(Cc2c[nH]c3ccc(F)cc23)CC1`, the IC50 on Myeloperoxidase [1] was 1000 nM; on Myeloperoxidase [2] it was > 1000 nM.
On to `CN1CCN(CCc2c[nH]c3ccc(F)cc23)CC1`, for which the IC50 turned out to be 200 nM on Myeloperoxidase [1] and 650 nM on Myeloperoxidase [2].
Turning to `CCNCCc1c[nH]c2ccc(F)cc12`, the IC50 was 300 nM at Myeloperoxidase [1] and 850 nM at Myeloperoxidase [2].
For the compound `Fc1ccc2[nH]cc(CCCN3CCCC3)c2c1`, the values for the IC50 on Myeloperoxidase [1] and at Myeloperoxidase [2] were 320 nM and 210 nM, respectively.
In the case of `CCN(CC)CCc1c[nH]c2ccc(F)cc12`, the IC50 at Myeloperoxidase [2] was 510 nM.
As for `CN1CCN(CCCc2c[nH]c3ccc(F)cc23)CC1`, the IC50 at Myeloperoxidase [1] worked out at 350 nM; at Myeloperoxidase [2], 310 nM.
In the case of `CCCNCCc1c[nH]c2ccc(F)cc12`, the figures for the half-maximal inhibitory concentration (IC50) at Myeloperoxidase [1] and on Myeloperoxidase [2] were 800 nM and 460 nM, respectively.
For the compound `NCCCCc1c[nH]c2ccc(F)cc12`, the Activity in experiment [3] came out at 360 M⁻¹ s⁻¹; in experiment [4], 1.1 ×10⁷ /M/s. Also, the concentration for half-maximal inhibition (IC50) at Myeloperoxidase [2] stood at 12 nM.
For `NCCCCCCc1c[nH]c2ccc(F)cc12`, the IC50 on Myeloperoxidase [2] is 580 nM.
`CCN(CC)Cc1c[nH]c2ccc(F)cc12`: the IC50 on Myeloperoxidase [1] was 200 nM; at Myeloperoxidase [2], > 1000 nM.
In the case of `CNCCCc1c[nH]c2ccc(F)cc12`, the IC50 came to 200 nM at Myeloperoxidase [1] and 26 nM on Myeloperoxidase [2].
On to `NCCCc1c[nH]c2ccc(F)cc12`, for which, at Myeloperoxidase [2], the IC50 amounted to 650 nM.
With `NCc1c[nH]c2ccc(F)cc12`, the IC50 at Myeloperoxidase [1] is 900 nM; at Myeloperoxidase [2], > 1000 nM.
